Published values of several laboratories.
CDK2: Cyclin-dependent kinase 2 (CDK2, Homo sapiens, UniProt P24941)

Compound | target | test | system | conditions | endpoint | result
C1=C/COCc2cc(ccc2OCCN2CCCC2)Nc2nccc(n2)-c2cccc(c2)COC/1 | Serine/threonine-protein kinase D3 (PRKD3, Homo sapiens, UniProt O94806) | binding |  | 0.1 µM | remaining binding | 89%
Cc1cc(S(=O)(=O)NC2CC(N3CCN(CC4CCN(c5cccc6c5n(C)c(=O)n6C5CCC(=O)NC5=O)CC4)C4(CC4)C3)C2)ccc1Nc1ncc(C(F)(F)F)c(N2CCC[C@](C)(O)C2)n1 (stereo partly shown) | CDK2 | protein level, degrader, western blot | MKN-1 |  | Dmax | 92%
Cc1cc(=O)oc2cc(NC(=O)[C@H](CCCN=C(N)N)NC(=O)[C@H](CCCN=C(N)N)NC(=O)OCc3ccccc3)ccc12 | Cathepsin B (CTSB, Homo sapiens, UniProt P07858) | enzyme activity, substrate, fluorescence |  | pH 7.5 | Km | 468 µM
Cc1cc(O)c(-c2ccc([C@@H](C)CN(C)C)cc2)c2c1[nH]c(=O)c1sccc12 | MAP kinase-activated protein kinase 3 (MAPKAPK3, Homo sapiens, UniProt Q16644) | enzyme activity, inhibitor |  | 0.1 µM | inhibition | -21.1%
NC/C(=C\F)COc1cccc(Cn2c(=S)[nH]c(=O)c3[nH]cnc32)c1 | Voltage-dependent N-type calcium channel subunit alpha-1B (Cacna1b, Rattus norvegicus, UniProt Q02294) | ligand displacement, radioligand |  | 10 µM | inhibition | < 50%
Cc1cc(S(=O)(=O)NCCO[C@H]2CC[C@H](CN3CCC(c4ccc5c(c4)n(C)c(=O)n5C4CCC(=O)NC4=O)CC3)CC2)ccc1Nc1ncc(C(F)(F)F)c([C@H]2CC[C@@](C)(O)CC2)n1 (stereo partly shown) | CDK2 | protein level, degrader, western blot | MKN-1 |  | Dmax | 90%
CCCCC(=O)Nc1ccc(-c2ccc3ncn(CCC)c(=O)c3c2)cn1 | Serine/threonine-protein kinase TNNI3K (TNNI3K, Homo sapiens, UniProt Q59H18) | binding, competition with immobilised ligand |  | 0.5 µM | remaining binding | 91%
C#Cc1cc(-c2cc(Nc3nc(N[C@@H](C)c4ccc(F)cn4)ncc3Cl)n[nH]2)ccc1C=O | Tyrosine-protein kinase Fyn (FYN, Homo sapiens, UniProt P06241) | enzyme activity, inhibitor |  | 0.2 µM | inhibition | 66.5%
C[C@H]1CN(CC2CCN(c3ccc(C4CCC(=O)NC4=O)cc3F)CC2)CC[C@H]1NS(=O)(=O)c1ccc(Nc2ncc(C(F)(F)F)c(N3CCC[C@](C)(O)C3)n2)c(F)c1 (stereo partly shown) | CDK2 | protein level, degrader, western blot | TOV21G |  | Dmax | 93%
COc1cc(Br)cc(C2NC(=O)NC(C)=C2C(=O)OCc2ccccc2)c1O (stereo not shown) | Voltage-dependent L-type calcium channel subunit alpha-1C (Cacna1c, Rattus norvegicus, UniProt P22002) | ion current, inhibitor, patch clamp | HEK293 | 10 µM | inhibition | > 60%
